According to ChEMBL document CHEMBL1914331, “N-O chemistry for antibiotics: discovery of N-alkyl-N-(pyridin-2-yl)hydroxylamine scaffolds as selective antibacterial agents using nitroso Diels-Alder and ene chemistry” (J Med Chem, 2011):
Values after ≈ are worked out from the molar mass of the structure shown.

Tests used:
[1] = system: Escherichia coli; assay: Antimicrobial activity against Escherichia coli DC0 after 24 hrs by Kirby-Bauer agar diffusion assay; format: functional
In short: (§1)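 Modified Kirby-Bauer well diffusion. Overnight LB cultures (18–24 h) were standardized in 0.9% saline to 0.5 McFarland and mixed into melted MHII agar at 47–50 °C, giving ~5×10³ CFU/mL. 9 mm wells received 50 µL of 2.0 mM compound in 10:1 MeOH:DMSO. Plates were incubated 24 h at 37 °C, then growth-inhibition zone diameter was measured (mm) by caliper.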

[2] = system: Enterococcus faecalis; assay: Antimicrobial activity against vancomycin-resistant Enterococcus faecalis 1528 after 24 hrs by Kirby-Bauer agar diffusion assay; format: functional
In short: (§2)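 Overnight LB cultures (18–24 h) adjusted to a 0.5 McFarland standard (1.5×10^6 CFU/mL in 0.9% saline), then 0.1 mL mixed into 34 mL molten MHII agar at 47–50 °C (~5×10^3 CFU/mL). 50 µL of 2.0 mM compound in 10:1 MeOH:DMSO placed in 9 mm wells. Incubated at 37 °C for 24 h; inhibition zone diameter (mm) measured by caliper.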

[3] = system: Enterococcus faecalis; assay: Antimicrobial activity against Enterococcus faecalis ATCC 49532 assessed after 18 hrs by broth microdilution method; format: functional; settings: ATCC 49532, 18 h
In short: (§3)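 CLSI broth microdilution in cation-adjusted MHII broth. 20 mM DMSO stocks were diluted to 512 µM, then serially 2-fold, giving final 128–0.0625 µM with 5×10⁵ CFU/mL inoculum. Incubated 18 h at 37 °C. MIC90 was the lowest concentration giving 90% inhibition by visual turbidity versus DMSO wells. Run in triplicate.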

[4] = system: Bacillus subtilis; assay: Antimicrobial activity against Bacillus subtilis ATCC 6633 after 24 hrs by Kirby-Bauer agar diffusion assay; format: functional; in short: as §1
[5] = system: PC-3; assay: Cytotoxicity against human PC3 cells; format: cell-based
[6] = system: Enterococcus faecalis; assay: Antimicrobial activity against Enterococcus faecalis ATCC 49532 after 24 hrs by Kirby-Bauer agar diffusion assay; format: functional; in short: as §1
[7] = system: Pseudomonas aeruginosa; assay: Antimicrobial activity against Pseudomonas aeruginosa 799/WT after 24 hrs by Kirby-Bauer agar diffusion assay; format: functional; in short: as §1
[8] = system: Staphylococcus aureus; assay: Antimicrobial activity against methicillin-resistant Staphylococcus aureus 134/94 after 24 hrs by Kirby-Bauer agar diffusion assay; format: functional; in short: as §2
[9] = system: Micrococcus luteus; assay: Antimicrobial activity against Micrococcus luteus ATCC 10240 after 24 hrs by Kirby-Bauer agar diffusion assay; format: functional; in short: as §1
[10] = system: Micrococcus luteus; assay: Antimicrobial activity against Micrococcus luteus ATCC 10240 assessed after 18 hrs by broth microdilution method; format: functional; settings: ATCC 10240, 18 h; in short: as §3
[11] = system: Staphylococcus aureus; assay: Antimicrobial activity against Staphylococcus aureus SG511 after 24 hrs by Kirby-Bauer agar diffusion assay; format: functional; in short: as §1
[12] = system: Mycolicibacterium vaccae; assay: Antimicrobial activity against Mycobacterium vaccae IMET 10670 after 24 hrs by Kirby-Bauer agar diffusion assay; format: functional; in short: as §1
[13] = system: Escherichia coli; assay: Antimicrobial activity against Escherichia coli DC2 after 24 hrs by Kirby-Bauer agar diffusion assay; format: functional; in short: as §1
[14] = system: Staphylococcus aureus; assay: Antimicrobial activity against Staphylococcus aureus SG511 assessed after 18 hrs by broth microdilution method; format: functional; settings: SG511, 18 h; in short: as §3
[15] = system: Pseudomonas aeruginosa; assay: Antimicrobial activity against Pseudomonas aeruginosa 799/61 after 24 hrs by Kirby-Bauer agar diffusion assay; format: functional; in short: as §1
[16] = system: Sporobolomyces salmonicolor; assay: Antimicrobial activity against Sporidiobolus salmonicolor 549 after 24 hrs by Kirby-Bauer agar diffusion assay; format: functional; in short: as §1
[17] = system: HeLa; assay: Cytotoxicity against human HeLa cells; format: cell-based
[18] = system: MCF7; assay: Cytotoxicity against human MCF7 cells; format: cell-based
[19] = system: Mycolicibacterium vaccae; assay: Antimicrobial activity against Mycobacterium vaccae IMET 10670 at 5 ug/ml after 24 hrs by Kirby-Bauer agar diffusion assay; format: functional; settings: IMET 10670, 24 h, read-out: DIZ
In short: (§4)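 Ciprofloxacin control, 5 µg/mL in water, 50 µL per 9 mm well in MHII agar seeded with ~5×10³ CFU/mL (saline suspension standardized to 0.5 McFarland from an overnight LB culture). Incubated at 37 °C for 24 h; inhibition zone diameter read in mm.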

[20] = system: Escherichia coli; assay: Antimicrobial activity against Escherichia coli DC2 at 5 ug/ml after 24 hrs by Kirby-Bauer agar diffusion assay; settings: DC2, 24 h, read-out: DIZ
[21] = system: Pseudomonas aeruginosa; assay: microbe, parasite or virus in culture; settings: 799/61, 24 h, read-out: DIZ
[22] = system: Micrococcus luteus; assay: Antimicrobial activity against Micrococcus luteus ATCC 10240 at 5 ug/ml after 24 hrs by Kirby-Bauer agar diffusion assay; format: functional; settings: ATCC 10240, 24 h, read-out: DIZ; in short: as §4
[23] = system: Enterococcus faecalis; assay: microbe, parasite or virus in culture; settings: Enterococcus faecalis, 1528, 24 h, read-out: DIZ
[24] = system: Enterococcus faecalis; assay: microbe, parasite or virus in culture; settings: ATCC 49532, 24 h, read-out: DIZ
[25] = system: Staphylococcus aureus; assay: microbe, parasite or virus in culture; settings: 134/94, 24 h, read-out: DIZ
[26] = system: Pseudomonas aeruginosa; assay: microbe, parasite or virus in culture; settings: 799/WT, 24 h, read-out: DIZ
[27] = system: Bacillus subtilis; assay: microbe, parasite or virus in culture; settings: ATCC 6633, 24 h, read-out: DIZ
[28] = system: Escherichia coli; assay: Antimicrobial activity against Escherichia coli DC0 at 5 ug/ml after 24 hrs by Kirby-Bauer agar diffusion assay; settings: DC0, 24 h, read-out: DIZ
[29] = system: Staphylococcus aureus; assay: Antimicrobial activity against Staphylococcus aureus SG511 at 5 ug/ml after 24 hrs by Kirby-Bauer agar diffusion assay; settings: SG511, 24 h, read-out: DIZ
[30] = system: Sporobolomyces salmonicolor; assay: Antimicrobial activity against Sporidiobolus salmonicolor 549 at 10 ug/ml after 24 hrs by Kirby-Bauer agar diffusion assay; format: functional; settings: Sporobolomyces salmonicolor, 549, 24 h; read-out: DIZ
In short: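 Control for the yeast: amphotericin B, 10 µg/mL in 10:1 DMSO:MeOH, 50 µL per 9 mm well in inoculated MHII agar (~5×10³ CFU/mL). Incubated at 37 °C for 24 h; growth-inhibition zone diameter measured in mm.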

## CO[C@@H]1C=C[C@@H](N(O)c2ccc(Br)cn2)CC1 (racemic)
[1]
  diameter of the inhibition zone (DIZ): <=10 mm
[2]
  diameter of the inhibition zone (DIZ): 16 mm
[3]
  MIC90: > 128 µM
[4]
  diameter of the inhibition zone (DIZ): <=10 mm
[5]
  Activity: Non-toxic
[6]
  diameter of the inhibition zone (DIZ): 16 mm
[7]
  diameter of the inhibition zone (DIZ): <=10 mm
[8]
  diameter of the inhibition zone (DIZ): 11 mm
[9]
  diameter of the inhibition zone (DIZ): 34 mm
[10]
  MIC90: 4 µM (≈ 1.2 µg/mL)
[11]
  diameter of the inhibition zone (DIZ): 12 mm
[12]
  diameter of the inhibition zone (DIZ): 11 mm
[13]
  diameter of the inhibition zone (DIZ): <=10 mm
[14]
  MIC90: > 128 µM
[15]
  diameter of the inhibition zone (DIZ): <=10 mm
[16]
  diameter of the inhibition zone (DIZ): <=10 mm
[17]
  Activity: Non-toxic
[18]
  Activity: Non-toxic

## C=C(C)C(C)N(O)c1cccc(C)n1 (racemic)
[1]
  diameter of the inhibition zone (DIZ): <=10 mm
[2]
  diameter of the inhibition zone (DIZ): 16 mm
[3]
  MIC90: > 128 µM
[4]
  diameter of the inhibition zone (DIZ): <=10 mm
[5]
  Activity: Non-toxic
[6]
  diameter of the inhibition zone (DIZ): 15 mm
[7]
  diameter of the inhibition zone (DIZ): <=10 mm
[8]
  diameter of the inhibition zone (DIZ): 11 mm
[9]
  diameter of the inhibition zone (DIZ): 48 mm
[10]
  MIC90: 4 µM (≈ 0.769 µg/mL)
[11]
  diameter of the inhibition zone (DIZ): 12 mm
[12]
  diameter of the inhibition zone (DIZ): 16 mm
[13]
  diameter of the inhibition zone (DIZ): <=10 mm
[14]
  MIC90: > 128 µM
[15]
  diameter of the inhibition zone (DIZ): <=10 mm
[16]
  diameter of the inhibition zone (DIZ): <=10 mm
[17]
  Activity: Non-toxic
[18]
  Activity: Non-toxic

## O=C(O)c1cn(C2CC2)c2cc(N3CCNCC3)c(F)cc2c1=O [CIPROFLOXACIN]
[19]
  zone of inhibition at 5 µg/mL: ≥ 21 mm
[20]
  zone of inhibition at 5 µg/mL: ≥ 21 mm
[21]
  zone of inhibition at 5 µg/mL: ≥ 21 mm
[22]
  zone of inhibition at 5 µg/mL: ≤ 10 mm
[3]
  MIC90: 2 µM (≈ 0.663 µg/mL)
[23]
  zone of inhibition at 5 µg/mL: 16 mm
[24]
  zone of inhibition at 5 µg/mL: 16 mm
[25]
  zone of inhibition at 5 µg/mL: 11 mm
[26]
  zone of inhibition at 5 µg/mL: ≥ 21 mm
[27]
  zone of inhibition at 5 µg/mL: ≥ 21 mm
[14]
  MIC90: 0.5 µM (≈ 0.166 µg/mL)
[28]
  zone of inhibition at 5 µg/mL: ≥ 21 mm
[29]
  zone of inhibition at 5 µg/mL: ≥ 21 mm

## C[C@@H]1[C@H](O)[C@@H](C)/C=C/C=C/C=C/C=C/C=C/C=C/C=C/[C@H](O[C@@H]2O[C@H](C)[C@@H](O)[C@H](N)[C@@H]2O)C[C@@H]2O[C@](O)(C[C@@H](O)C[C@@H](O)[C@H](O)CC[C@@H](O)C[C@@H](O)CC(=O)O[C@H]1C)C[C@H](O)[C@H]2C(=O)O [AMPHOTERICIN B]
[30]
  zone of inhibition at 10 µg/mL: 16 mm

## C=C(C)C(CC/C(C)=C/CO)N(O)c1ccccn1 (racemic)
[1]
  diameter of the inhibition zone (DIZ): <=10 mm
[2]
  diameter of the inhibition zone (DIZ): 16 mm
[3]
  MIC90: > 128 µM
[4]
  diameter of the inhibition zone (DIZ): 11 mm
[5]
  Activity: Non-toxic
[6]
  diameter of the inhibition zone (DIZ): 20 mm
[7]
  diameter of the inhibition zone (DIZ): <=10 mm
[8]
  diameter of the inhibition zone (DIZ): 16 mm
[9]
  diameter of the inhibition zone (DIZ): 35 mm
[10]
  MIC90: 8 µM (≈ 2.1 µg/mL)
[11]
  diameter of the inhibition zone (DIZ): 19 mm
[12]
  diameter of the inhibition zone (DIZ): 16 mm
[13]
  diameter of the inhibition zone (DIZ): <=10 mm
[14]
  MIC90: 64 µM (≈ 16.8 µg/mL)
[15]
  diameter of the inhibition zone (DIZ): <=10 mm
[16]
  diameter of the inhibition zone (DIZ): <=10 mm
[17]
  Activity: Non-toxic
[18]
  Activity: Non-toxic
